From ChEMBL document CHEMBL4364253, “Application of Dually Activated Michael Acceptor to the Rational Design of Reversible Covalent Inhibitor for Enterovirus 71 3C Protease” (J Med Chem, 2019)
The source made the active and inactive calls.

Assays:
[1] = Reversible inhibition of Enterovirus 71 3C protease assessed as overall inhibition constant using NMA-IEALFQGPPK(DNP)FR as substrate pre-incubated for 30 mins followed by substrate addition and measured over 30 mins by fluorescence method; design: species or system Enterovirus A71
[2] = test system: Enterovirus A71; assay: Antiviral activity against pseudotyped Enterovirus A71 infected in human muscular rhabdomyosarcoma cells treated prior to viral infection and measured after 24 hrs by luminescence method; type: functional, organism-based; conditions: Enterovirus A
[3] = test system: RD; assay: Cytotoxicity against human RD cells at 100 uM after 24 hrs by WST-1 assay relative to control; type: cell-based
[4] = biological target: T1, Cathepsin K (Homo sapiens) (UniProt P43235); assay: Inhibition of human Cathepsin K at 50 uM using Ac-LR-AFC as substrate preincubated for 10 to 15 mins followed by substrate addition and measured for 30 to 60 mins by fluorescence method relative to control
T1 sequence (whole entry): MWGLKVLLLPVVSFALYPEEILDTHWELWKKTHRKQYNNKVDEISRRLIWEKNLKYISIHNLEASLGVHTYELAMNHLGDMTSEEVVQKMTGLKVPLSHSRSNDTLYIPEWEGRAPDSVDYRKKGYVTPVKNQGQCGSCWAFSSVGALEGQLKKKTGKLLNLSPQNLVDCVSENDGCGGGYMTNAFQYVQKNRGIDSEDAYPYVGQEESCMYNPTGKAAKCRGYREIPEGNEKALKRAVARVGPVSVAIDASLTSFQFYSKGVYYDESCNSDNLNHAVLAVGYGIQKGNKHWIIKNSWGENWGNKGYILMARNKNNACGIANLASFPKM

[5] = biological target: T2, Calpain-1 catalytic subunit (Homo sapiens) (UniProt P07384); assay: Inhibition of human Calpain1 at 50 uM using Ac-LLY-AFC as substrate preincubated for 5 mins followed by substrate addition and measured after 10 mins by fluorescence method relative to control
T2 sequence (whole entry): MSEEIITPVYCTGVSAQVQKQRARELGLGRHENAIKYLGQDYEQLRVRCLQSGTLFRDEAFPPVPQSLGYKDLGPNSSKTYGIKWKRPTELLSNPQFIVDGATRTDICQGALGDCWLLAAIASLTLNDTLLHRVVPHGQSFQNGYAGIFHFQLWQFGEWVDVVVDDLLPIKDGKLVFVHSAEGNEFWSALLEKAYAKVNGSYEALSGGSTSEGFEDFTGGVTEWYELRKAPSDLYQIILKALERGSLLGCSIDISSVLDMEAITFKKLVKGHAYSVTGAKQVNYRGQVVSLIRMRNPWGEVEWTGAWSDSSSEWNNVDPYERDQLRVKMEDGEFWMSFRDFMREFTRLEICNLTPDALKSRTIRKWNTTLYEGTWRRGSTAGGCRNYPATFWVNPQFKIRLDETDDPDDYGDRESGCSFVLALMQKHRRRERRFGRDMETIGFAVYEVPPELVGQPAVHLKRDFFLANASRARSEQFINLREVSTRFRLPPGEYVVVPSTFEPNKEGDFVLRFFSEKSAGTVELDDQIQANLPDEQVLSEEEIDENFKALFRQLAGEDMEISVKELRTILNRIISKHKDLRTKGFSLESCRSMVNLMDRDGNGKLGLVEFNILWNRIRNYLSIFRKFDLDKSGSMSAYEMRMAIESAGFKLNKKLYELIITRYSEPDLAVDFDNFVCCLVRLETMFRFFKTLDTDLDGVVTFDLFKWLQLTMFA

[6] = biological target: Chymotrypsinogen A (Bos taurus) (UniProt P00766); assay: Inhibition of bovine pancreas alpha-chymotrypsin at 50 uM after 30 mins using N-Succinyl-L-phenylalanine- p-nitroanilide measured for 30 mins
[7] = test system: Enterovirus A71; assay: Binding affinity to Enterovirus 71 3C protease assessed as enzyme-compound covalent adduct formation via Cys147 residue by measuring ratio of peak intensity of covalently modified to unmodified protein at 10 equivalent after 30 mins by HPLC-ESI/MS analysis
Procedure, shortened: (§1)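 Recombinant EV71 3C protease (40 µM) incubated with inhibitor at 30 °C in 50 mM Tris, 150 mM NaCl, 1 mM EDTA-2Na, pH 7.0. Free inhibitor and salts removed by three ultrafiltration washes with water (10 kDa cutoff). Analysis by HPLC-ESI-Orbitrap MS with 0.1% formic acid water/acetonitrile mobile phases. Spectra deconvoluted; modification given as adduct-to-unmodified protein peak intensity ratio (I_add/I_pro).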

[8] = test system: Enterovirus A71; assay: Irreversible covalent inhibition of Enterovirus 71 3C protease up to 80 uM using NMA-IEALFQGPPK(DNP)FR as substrate by fluorescence method; conditions: TDE = time-dependent effect
[9] = test system: Enterovirus A71; assay: Irreversible covalent inhibition of Enterovirus 71 3C protease assessed as steady-state velocity approaching zero up to 64 uM using NMA-IEALFQGPPK(DNP)FR as substrate by fluorescence method
[10] = test system: Enterovirus A71; assay: Irreversible covalent inhibition of Enterovirus 71 3C protease assessed as Kinact/Ki ratio using NMA-IEALFQGPPK(DNP)FR as substrate and measured for 1 to 1.5 hrs by fluorescence method
[11] = test system: Enterovirus A71; assay: Reversible inhibition of Enterovirus 71 3C protease assessed as recovery of enzyme activity at 10 to 20 equivalent using peptide substrate pre-incubated for 1 hr followed by dialysis and subsequent substrate addition measured up to 72 hrs relative to control; design: scale not given: the % may be the effect or the level left
[12] = test system: Enterovirus A71; assay: Reversible inhibition of Enterovirus 71 3C protease assessed as recovery of enzyme activity at 10 to 20 equivalent using peptide substrate pre-incubated for 1 hr followed by dilution prior to substrate addition using ultra-filtered sample relative to control
[13] = test system: Enterovirus A71; assay: Binding affinity to Enterovirus 71 3C protease assessed as enzyme-compound covalent adduct formation via Cys147 residue by measuring ratio of peak intensity of covalently modified to unmodified protein at 10 to 20 equivalent after 1 hr by HPLC-ESI/MS analysis; procedure, shortened: as §1
[14] = test system: Enterovirus A71; assay: Inhibition of Enterovirus 71 3C protease in presence of ethanolamine
[15] = test system: Enterovirus A71; assay: Antiviral activity against pseudotyped FY Enterovirus A71 harboring luciferase reporter gene infected in HEK-293T cells in presence of lysine by Bright-Glo Luciferase Assay; type: functional, organism-based
[16] = test system: Enterovirus A71; assay: Antiviral activity against pseudotyped FY Enterovirus A71 harboring luciferase reporter gene infected in HEK-293T cells in presence of glutathione by Bright-Glo Luciferase Assay; type: functional, organism-based
[17] = test system: Enterovirus A71; assay: Antiviral activity against pseudotyped FY Enterovirus A71 harboring luciferase reporter gene infected in HEK-293T cells in presence of ethanolamine by Bright-Glo Luciferase Assay; type: functional, organism-based
[18] = test system: Enterovirus A71; assay: Inhibition of Enterovirus 71 3C protease in presence of lysine
[19] = test system: Enterovirus A71; assay: Inhibition of Enterovirus 71 3C protease in presence of glutathione

Cc1cc(C(=O)N[C@@H](Cc2ccc(F)cc2)C(=O)N[C@H](/C=C(\C#N)C(=O)OC(C)C)C[C@@H]2CCCNC2=O)no1
Ki [1]: 0.0161 µM
EC50 [2]: 0.058 µM

Cc1cc(C(=O)N[C@@H](Cc2ccc(F)cc2)C(=O)N[C@H](CC(C#N)c2ccccn2)C[C@@H]2CCCNC2=O)no1 (mixture of isomers)
Activity [3]: 50%
EC50 [2]: > 100 µM

Cc1cc(C(=O)N[C@@H](Cc2ccc(F)cc2)C(=O)N[C@@H](C[C@@H]2CCCNC2=O)C(O)C#N)no1 (stereo partly specified)
inhibition [4]: Active
inhibition [5]: Active

COC(=O)C(Br)=C[C@H](C[C@@H]1CCCNC1=O)NC(=O)[C@H](Cc1ccc(F)cc1)NC(=O)c1cc(C)on1
Activity [3]: 100%
Ki [1]: 0.115 µM
EC50 [2]: 0.29 µM

CCCN(C(=O)OC(C)(C)C)C(=O)/C(C#N)=C/[C@H](C[C@@H]1CCCNC1=O)NC(=O)[C@H](Cc1ccc(F)cc1)NC(=O)c1cc(C)on1
Ki [1]: 0.018 µM
EC50 [2]: 0.089 µM

CCOC(=O)C(Cl)=C[C@H](C[C@@H]1CCCNC1=O)NC(=O)[C@H](Cc1ccc(F)cc1)NC(=O)c1cc(C)on1
Activity [3]: 100%
Ki [1]: 0.164 µM
EC50 [2]: 0.38 µM

CCOC(=O)C(Br)=C[C@H](C[C@@H]1CCCNC1=O)NC(=O)[C@H](Cc1ccc(F)cc1)NC(=O)c1cc(C)on1
Activity [3]: 100%
Ki [1]: 0.117 µM
EC50 [2]: 0.35 µM

Cc1cc(C(=O)N[C@@H](Cc2ccc(F)cc2)C(=O)N[C@H](/C=C(\C#N)c2ccccn2)C[C@@H]2CCCNC2=O)no1
Activity [3]: 100%
inhibition [4]: 65%
inhibition [6]: inactive
inhibition [5]: < 50%
Ki [1]: 0.119 µM
EC50 [2]: 0.46 µM

Cc1cc(C(=O)N[C@@H](Cc2ccc(F)cc2)C(=O)N[C@H](C=C(Cl)C#N)C[C@@H]2CCCNC2=O)no1
Activity [3]: 100%
EC50 [2]: > 100 µM

Cc1cc(C(=O)N[C@@H](Cc2ccc(F)cc2)C(=O)N[C@H](/C=C(\C#N)c2ccccc2)C[C@@H]2CCCNC2=O)no1
EC50 [2]: > 100 µM

COC(=O)C(Cl)=C[C@H](C[C@@H]1CCCNC1=O)NC(=O)[C@H](Cc1ccc(F)cc1)NC(=O)c1cc(C)on1
Activity [3]: 100%
inhibition [4]: < 50%
inhibition [6]: inactive
inhibition [5]: < 50%
Ki [1]: 0.152 µM
EC50 [2]: 0.67 µM

Cc1cc(C(=O)N[C@@H](Cc2ccc(F)cc2)C(=O)N[C@H](/C=C(/C#N)c2ccsc2)C[C@@H]2CCCNC2=O)no1
EC50 [2]: 19.5 µM

CNC(=O)/C=C/[C@H](C[C@@H]1CCCNC1=O)NC(=O)[C@H](Cc1ccc(F)cc1)NC(=O)c1cc(C)on1
Ratio [7]: > 100
inhibition [8]: Tde
inhibition [9]: Active
Ratio [10]: 46 M⁻¹ s⁻¹
EC50 [2]: 21 µM

Cc1cc(C(=O)N[C@@H](Cc2ccc(F)cc2)C(=O)N[C@H](C=O)C[C@@H]2CCCNC2=O)no1
inhibition [4]: Active
inhibition [5]: < 50%

Cc1cc(C(=O)N[C@@H](Cc2ccc(F)cc2)C(=O)N[C@H](/C=C(\C#N)c2ccc3ccccc3c2)C[C@@H]2CCCNC2=O)no1
EC50 [2]: 13 µM

Cc1cc(C(=O)N[C@@H](Cc2ccc(F)cc2)C(=O)N[C@H](/C=C(/C#N)c2ccccn2)C[C@@H]2CCCNC2=O)no1
Activity [3]: 90%
Ki [1]: 0.693 µM
EC50 [2]: 2.7 µM

CCOC(=O)/C(C#N)=C/[C@H](C[C@@H]1CCCNC1=O)NC(=O)[C@H](Cc1ccc(F)cc1)NC(=O)c1cc(C)on1
Ki [1]: 0.0131 µM
EC50 [2]: 0.072 µM

CNC(=O)/C(C#N)=C/[C@H](C[C@@H]1CCCNC1=O)NC(=O)[C@H](Cc1ccc(F)cc1)NC(=O)c1cc(C)on1
Activity [11]: 50%
inhibition [4]: < 50%
inhibition [6]: inactive
Activity [12]: Active
inhibition [5]: < 50%
Ki [1]: 0.304 µM
EC50 [2]: 0.4 µM
Ratio [13]: 0.1

CCCNC(=O)/C(C#N)=C/[C@H](C[C@@H]1CCCNC1=O)NC(=O)[C@H](Cc1ccc(F)cc1)NC(=O)c1cc(C)on1
Ki [1]: 0.752 µM
EC50 [2]: 0.99 µM

CC(C#N)=C[C@H](C[C@@H]1CCCNC1=O)NC(=O)[C@H](Cc1ccc(F)cc1)NC(=O)c1cc(C)on1
EC50 [2]: > 100 µM

CCOC(=O)/C=C/[C@H](C[C@@H]1CCCNC1=O)NC(=O)[C@H](Cc1ccc(F)cc1)NC(=O)c1cc(C)on1
inhibition [8]: Tde
inhibition [9]: Active
Ratio [10]: 72 M⁻¹ s⁻¹
EC50 [2]: 17 µM

CCNC(=O)/C(C#N)=C/[C@H](C[C@@H]1CCCNC1=O)NC(=O)[C@H](Cc1ccc(F)cc1)NC(=O)c1cc(C)on1
Ki [1]: 0.332 µM
EC50 [2]: 0.51 µM

COC(=O)/C=C/[C@H](C[C@@H]1CCCNC1=O)NC(=O)[C@H](Cc1ccc(F)cc1)NC(=O)c1cc(C)on1
inhibition [4]: < 50%
inhibition [6]: inactive
Ratio [7]: > 100
inhibition [8]: Tde
Activity [12]: inactive
inhibition [9]: Active
Ratio [10]: 34 M⁻¹ s⁻¹
inhibition [5]: < 50%
EC50 [2]: 18.3 µM

Cc1cc(C(=O)N[C@@H](Cc2ccc(F)cc2)C(=O)N[C@H](/C=C(\C#N)C(=O)N(C)C)C[C@@H]2CCCNC2=O)no1
inhibition [14]: Active
Activity [15]: Active
Activity [16]: Active
Activity [17]: Active
inhibition [18]: Active
Ki [1]: 0.094 µM
EC50 [2]: 0.11 µM
Ratio [13]: 1
inhibition [19]: inactive

Cc1cc(C(=O)N[C@@H](Cc2ccc(F)cc2)C(=O)N[C@H](C=C(Br)C#N)C[C@@H]2CCCNC2=O)no1
Activity [3]: 100%
EC50 [2]: > 100 µM

CCCOC(=O)/C(C#N)=C/[C@H](C[C@@H]1CCCNC1=O)NC(=O)[C@H](Cc1ccc(F)cc1)NC(=O)c1cc(C)on1
Ki [1]: 0.0103 µM
EC50 [2]: 0.077 µM

Cc1cc(C(=O)N[C@@H](Cc2ccc(F)cc2)C(=O)N[C@H](/C=C(\C#N)c2ccsc2)C[C@@H]2CCCNC2=O)no1
inhibition [4]: < 50%
inhibition [6]: inactive
inhibition [5]: < 50%
Ki [1]: 0.516 µM
EC50 [2]: 3.1 µM

COC(=O)C(C#N)C[C@H](C[C@@H]1CCCNC1=O)NC(=O)[C@H](Cc1ccc(F)cc1)NC(=O)c1cc(C)on1 (mixture of isomers)
EC50 [2]: > 100 µM
